This is a sample that favours compounds with a hit; in the whole collection about 2.3% have one here.
TRPC4 inh: TRPC4 (mouse) channel inhibition; Q9QUQ5; HEK293 TRPC4beta/mu-opioid, DAMGO-evoked Fluo4 calcium flux; active compounds read low; B-score at 10 µM; 300,000 tested, 0.39% active; AID 2247;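 active means B-score over 3 SD under the library average, no early fluorescence shift, positive overall ratio signal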
Target sequence (Q9QUQ5 whole entry, looked up): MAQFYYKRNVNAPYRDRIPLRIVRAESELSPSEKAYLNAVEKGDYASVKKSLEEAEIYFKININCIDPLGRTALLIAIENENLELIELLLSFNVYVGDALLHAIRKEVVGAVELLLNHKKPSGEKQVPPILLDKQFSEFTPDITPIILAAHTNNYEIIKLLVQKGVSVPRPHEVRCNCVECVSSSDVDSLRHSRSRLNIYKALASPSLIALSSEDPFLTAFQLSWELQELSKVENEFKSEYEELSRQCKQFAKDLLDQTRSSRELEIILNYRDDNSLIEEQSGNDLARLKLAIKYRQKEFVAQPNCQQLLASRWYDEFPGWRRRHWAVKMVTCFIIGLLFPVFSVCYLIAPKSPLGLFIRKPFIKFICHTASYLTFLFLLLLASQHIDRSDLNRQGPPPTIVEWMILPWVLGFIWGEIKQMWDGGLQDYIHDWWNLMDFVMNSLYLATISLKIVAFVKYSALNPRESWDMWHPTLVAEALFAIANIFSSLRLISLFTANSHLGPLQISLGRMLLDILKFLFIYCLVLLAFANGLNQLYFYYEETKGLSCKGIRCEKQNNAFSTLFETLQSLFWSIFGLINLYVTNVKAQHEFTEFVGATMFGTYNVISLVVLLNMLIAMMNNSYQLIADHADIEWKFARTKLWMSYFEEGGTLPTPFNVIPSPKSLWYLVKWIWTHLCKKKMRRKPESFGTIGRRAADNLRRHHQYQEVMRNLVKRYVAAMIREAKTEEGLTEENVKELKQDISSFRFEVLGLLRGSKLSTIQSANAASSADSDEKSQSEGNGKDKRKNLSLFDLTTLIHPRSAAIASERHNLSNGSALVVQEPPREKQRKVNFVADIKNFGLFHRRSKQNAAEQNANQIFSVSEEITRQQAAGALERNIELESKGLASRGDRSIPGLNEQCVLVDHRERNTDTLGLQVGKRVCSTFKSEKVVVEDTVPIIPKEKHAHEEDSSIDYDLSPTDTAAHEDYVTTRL
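Signal: kinetic Fluo4 fluorescence imaging of calcium influx. Material: stable TRPC4beta/mu-opioid receptor HEK293 cells. Probe or stimulus: DAMGO in two steps, submaximal then maximal.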
TRPC4 agonist: opens the mouse TRPC4 cation channel; HEK293 TRPC4beta/mu-opioid, Fluo4 calcium fluorescence; active compounds read high; 310,000 tested, 0.49% active; B-score at 10 µM;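 active means B-score above 5 SD of library B-scores, and initial fluorescence ratio not above library mean plus 5 SD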;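 further: positive B-score marks a calcium rise read as TRPC4 activation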
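System: HEK293 cells stably co-expressing mouse TRPC4beta and mu-opioid receptor; Schedule: Fluo4 dye loading 45 min at room temperature, 110 s recording; Detection: Fluo4 fluorescence, kinetic; Evaluation: B-scored integrated calcium fluorescence ratio; Controls: buffer (low) and maximal DAMGO (high).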
TRPC6 activator: activators of mouse TRPC6 channel; HEK293-TRPC6 membrane potential dye fluorescence; active compounds read high; B-score at 10 µM; AID 2550; 310,000 tested, 0.13% active;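 active means B-score of the integrated fluorescence ratio above library mean plus 3 SD, and starting fluorescence ratio within library mean plus 5 SD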;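 further: higher score means more depolarization so channel activation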
TRPC6 inhibitor: inhibitors of mouse TRPC6 channel | B-score at 10 µM | 310,000 tested, 1.1% active | Q61143 | HEK293-TRPC6, membrane potential dye, ACh-evoked depolarization; active compounds read low;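 active means B-score under library mean minus 3 SD, initial fluorescence not abnormally high, positive integrated signal ratio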;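 further: B-score derived from integrated fluorescence ratio over the kinetic read; more negative B-score means stronger inhibition of depolarization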
TRPC4 PAM: allosteric potentiators of mouse TRPC4 channel | B-score at 10 µM | AID 2227 | HEK293 TRPC4beta/mu-opioid, DAMGO EC20, Fluo-4 Ca2+ flux; active compounds read high | Q9QUQ5 | 310,000 tested, 0.42% active;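 active means B-score of calcium response area above 5 SD of library B-scores, with initial fluorescence ratio within 5 SD of library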
TRPC4 sel inh 2: mouse TRPC4 off-target activity of TRPC6 inhibitors, second screen; HEK293 TRPC4/MOR, membrane potential dye fluorescence; channel activated by saturating DAMGO dose; 920 tested, 42% active; inhibition, % at 10 µM; shares compounds with TRPC6 inhibitor;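 active means compounds whose fluorescence signal differed from control wells by over 3 SD, either direction, in both duplicate plates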
TRPC4 spec: selectivity of TRPC6 inhibitors: effect on mouse TRPC4; shares compounds with TRPC6 inhibitor; HEK293 TRPC4/mu-opioid, membrane potential fluorescence; activity change, negative = inhibition, % at 10 µM; 920 tested, 61% active;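 active means rise or fall in signal beyond 3 SD of buffer-only wells in both replicate plates, either sign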;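 further: integrated kinetic ratio of fluorescence range over baseline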
HEK293 MPD ctr 2-1: second counter-screen for TRPC6 inhibitors: parental HEK293 cells; 920 tested, 31% active; parental HEK293 membrane potential dye fluorescence; maximal acetylcholine challenge after compound addition; signal change vs control, % at 10 µM; shares compounds with TRPC6 inhibitor; AID 2779;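 active means membrane potential signal moving either way by over 3 SD of the maximum-effect control, in both duplicate plates, meaning non-specific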
HEK293 MPD ctr-1: parental HEK293 nonspecific activity of TRPC6 inhibitors; shares compounds with TRPC6 inhibitor; parental HEK293 membrane potential dye fluorescence; membrane potential signal change, % at 10 µM; 920 tested, 60% active; AID 2780;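 active means membrane potential signal shifting up or down by more than 3 SD of buffer-only wells, on both duplicate plates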
HEK293 MPD ctr-2: counter-screen for TRPC6 modulators: effect in parental HEK293 cells | shares compounds with TRPC6 inhibitor | membrane potential dye fluorescence | membrane potential signal change, % at 10 µM | 2,400 tested, 51% active | AID 488924;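 active means membrane potential signal moves up or down beyond 5 SD from buffer-only wells, on both duplicate plates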
HEK293 MPD ctr 2-2: second counter-screen for TRPC6 modulators: effect in parental HEK293 cells; shares compounds with TRPC6 inhibitor; membrane potential dye fluorescence; after compound, maximal acetylcholine stimulation; inhibition, % at 10 µM; 2,400 tested, 14% active; AID 488926;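 active means membrane potential signal drops by more than 5 SD from the mean control signal, in both duplicate plates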
TRPC4/MOR mod: tests whether TRPC6 modulators also affect mouse TRPC4. 2,400 tested, 69% active. HEK293 TRPC4/mu-opioid, membrane potential fluorescence. shares compounds with TRPC6 inhibitor. percent change from control (negative = decrease, positive = increase), % at 10 µM. AID 488927;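 active means membrane potential signal moved up or down beyond 5 SD of buffer control wells, in both duplicate plates, actives on both sides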
TRPC4 ctr inh 2: second check of whether TRPC6 modulators also affect mouse TRPC4; HEK293 TRPC4/mu-opioid, membrane potential dye fluorescence; stimulated with maximal-effect DAMGO; 2,400 tested, 55% active; shares compounds with TRPC6 inhibitor; inhibition, % at 10 µM;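 active means drop in membrane potential signal beyond 5 SD of the control wells in both duplicate plates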;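 further: TRPC4 counter screen for TRPC6 hits run under conditions tuned for TRPC6 not TRPC4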
TRPC6 inh conf: mouse TRPC6 inhibitor confirmation | shares compounds with TRPC6 inhibitor | HEK293-TRPC6, membrane potential dye, ACh-evoked depolarization | inhibition, % at 10 µM | 3,300 tested, 43% active | AID 488960;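 active means fluorescence ratio falls more than 5 SD below the full-stimulation control mean, in both duplicate runs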;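 further: integrated fluorescence ratio of peak minus minimum over baseline after agonist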
TRPC6 act conf: mouse TRPC6 activator confirmation. AID 488961. shares compounds with TRPC6 inhibitor. 2,800 tested, 11% active. HEK293-TRPC6 membrane potential dye fluorescence, FDSS. activation, % at 10 µM;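 active means ratio signal rise beyond 5 SD above unstimulated control wells' mean, seen in both duplicate runs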
Numbers stand for hits; . = inactive; / = no result shown.

SMILES | TRPC4 inh | TRPC4 agonist | TRPC6 activator | TRPC6 inhibitor | TRPC4 PAM | HEK293 MPD ctr-2 | HEK293 MPD ctr 2-2 | TRPC4/MOR mod | TRPC4 ctr inh 2 | TRPC6 inh conf | TRPC6 act conf | others
CC(=O)NS(=O)(=O)c1ccc(NC(=O)c2cc3c(=O)n4ccccc4nc3s2)cc1 | . | . | . | -7.9 | . | / | / | / | / | . | . | TRPC4 sel inh 2=74%;TRPC4 spec=-35%;HEK293 MPD ctr 2-1=30%;HEK293 MPD ctr-1=-653%
COc1ccccc1CNC(=O)C1CCN(Cc2nc(-c3cccc(Cl)c3)oc2C)CC1 | . | . | . | -9.5 | . | 115% | . | 15% | 97% | . | /
O=C(c1cccc(C(=O)N2CCN(c3ccccc3F)CC2)n1)N1CCN(c2ccccc2F)CC1 | . | . | 12 | -10 | . | 142% | . | 29% | 64% | 88% | 130%
CCOC(=O)N1CCN(C(=O)CN2C(=O)COc3ccc(C(C)(C)C)cc32)CC1 | . | . | . | -6.3 | . | 94% | . | 18% | . | 54% | /
CC(C)(C)CN1CCNC[C@H]1Cc1cccc2ccccc12 | . | . | . | . | . | / | / | / | / | / | /
O=C(O)/C=C/C(=O)NCCCc1ccccc1 | . | . | . | . | . | / | / | / | / | / | /
CSc1ccccc1OC1CCN(Cc2ccccc2)CC1 | . | . | 12 | . | . | 196% | . | 40% | 63% | . | 77%
O=C(CCc1cccc(Cl)c1)N1CCCC(Nc2ccccc2)C1 (centres undefined) | . | . | . | -8.6 | . | / | / | / | / | 55% | . | TRPC4 sel inh 2=.;TRPC4 spec=.;HEK293 MPD ctr 2-1=.;HEK293 MPD ctr-1=.
Cc1cc(C)cc(-n2c(C)c3c(C)nnc(C)c3c2C)c1 | . | . | . | -7.6 | . | / | / | / | / | . | . | TRPC4 sel inh 2=54%;TRPC4 spec=-19%;HEK293 MPD ctr 2-1=.;HEK293 MPD ctr-1=-216%
O=C1c2ccccc2C(=O)c2c1ccc1c(=O)n(C3CCCCC3)[nH]c21 | . | . | . | -5.1 | . | -94% | . | -20% | . | . | .
CCOC(=O)c1ccc(NC(=O)CCc2ccc(CC)o2)cc1 | . | . | . | -11.8 | . | / | / | / | / | . | / | TRPC4 sel inh 2=.;TRPC4 spec=.;HEK293 MPD ctr 2-1=.;HEK293 MPD ctr-1=.
CN(C)C/C=C/C(O)(c1ccccc1)c1ccccc1 | . | . | . | -7.6 | . | / | / | / | / | 61% | . | TRPC4 sel inh 2=.;TRPC4 spec=.;HEK293 MPD ctr 2-1=.;HEK293 MPD ctr-1=1.3%
c1ccc(-c2nc3ccccn3c2NCc2ccc3c(c2)OCO3)cc1 | . | . | . | . | . | / | / | / | / | / | /
Clc1ccc(-[n+]2c(-c3cccc(Br)c3)[nH]c3nc4ccccc4nc32)cc1 | . | . | . | -5.1 | . | . | . | . | 38% | . | .
O=c1c2[nH]c3ccccc3c2ncn1C1CCCCC1 | . | . | . | . | . | / | / | / | / | / | /
CCOc1cc(/C=C(\C#N)C(=O)Nc2cccc(C(=O)O)c2)ccc1OCc1ccccc1Cl | . | . | . | . | . | / | / | / | / | / | /
O=C(NC1CCOc2ccccc21)C1CCCC1 (centres undefined) | . | . | . | . | . | / | / | / | / | / | /
Cc1ccc(NC2=C(N3CCOCC3)C(=O)c3ccccc3C2=O)cc1 | . | . | . | -5.48 | . | . | . | -31.0% | 78.0% | . | .
CN(CC(=O)NC1CCN(Cc2ccccc2)CC1)S(=O)(=O)c1ccc2c(c1)c(=O)n(C)c(=O)n2C | . | . | . | -6 | . | . | . | -11% | . | . | .
NCC12CC3CC(C1)CC(c1ccc(Br)cc1)(C3)C2 | . | . | . | -8.6 | . | / | / | / | / | 62% | . | TRPC4 sel inh 2=44%;TRPC4 spec=-10%;HEK293 MPD ctr 2-1=.;HEK293 MPD ctr-1=-178%
COc1ccc(S(=O)(=O)N(C)c2ccc(OC(=O)C(C)Oc3ccc(F)cc3)cc2)cc1 (centres undefined) | . | . | . | . | . | / | / | / | / | / | /
COc1ccc(N2CCN(C(=O)c3oc4ccccc4c3NC(=O)CCc3cc(OC)no3)CC2)cc1 | . | . | . | . | . | / | / | / | / | / | /
CNC(=O)c1ccc(Nc2nnc(C)c3ccccc23)cc1 | . | . | . | -5.5 | . | -99% | . | . | . | . | .
CCOc1ccc(-c2cccc(NC(=O)COc3ccc(Cl)cc3)c2)nn1 | . | . | . | . | . | / | / | / | / | / | /
O=C(c1cccc(-n2cccc2)c1)N1CCN(S(=O)(=O)c2c(F)cccc2F)CC1 | . | . | . | -6.11 | . | . | . | . | . | 44.5% | /
SMILES | TRPC4 inh | TRPC4 agonist | TRPC6 activator | TRPC6 inhibitor | TRPC4 PAM | HEK293 MPD ctr-2 | HEK293 MPD ctr 2-2 | TRPC4/MOR mod | TRPC4 ctr inh 2 | TRPC6 inh conf | TRPC6 act conf | others
Cc1cc(-c2ccccc2)c2ccc(NC(=O)C(C)(C)C)nc2n1 | . | . | . | . | . | / | / | / | / | / | /
N=c1c2c(n(Cc3ccc(F)cc3)c3c1CCC3)CCC2 | . | . | . | -5.82 | . | -192.5% | . | -32.0% | 61.5% | . | .
CCOC(=O)Cn1c(=N)n(CCOc2ccc3ccccc3c2)c2ccccc21 | . | . | . | -5.3 | . | . | . | . | 70% | 40% | .
CN(C)c1cc(N/N=C/c2ccccc2C(F)(F)F)nc(N(C)C)n1 | . | . | . | -5.1 | . | . | . | . | . | . | .
CC1CC(O)(CC(O)(c2ccccc2)c2ccccc2)C(C)CN1C (centres undefined) | . | . | . | . | . | / | / | / | / | / | /
Cc1nnc(NC(=O)c2c(-c3ccccc3Cl)noc2C)s1 | . | . | . | . | . | / | / | / | / | / | /
Cc1oc(-c2cccc(Cl)c2)nc1CN1CCC(C(=O)NCc2ccco2)CC1 | . | . | . | . | . | / | / | / | / | / | /
C1CCN(CCCNC2C3CC4CC(C3)CC2C4)C1 (centres undefined) | . | . | . | . | . | / | / | / | / | / | /

Bioassay records (PubChem)
